Experimental data: ChEMBL document CHEMBL4477161, “Facile Synthesis of Natural Alkoxynaphthalene Analogues from Plant Alkoxybenzenes” (J Nat Prod, 2016)
The source made the active and inactive calls.

Legend:
Type in all cases: functional, organism-based
Paracentrotus lividus [1] = experiment: In vivo antiproliferative activity in sea urchin embryos assessed as cleavage alteration up to 4 uM measured after 2.5 to 5.5 hrs post fertilization
Summary of the method: (§1)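 Fertilized sea urchin eggs, cultured at room temperature in filtered seawater with paddle agitation (60 rpm), were exposed as a monolayer (up to 2000 embryos/mL) 8−20 min after fertilization to 2-fold serial dilutions. Compounds came from 10 mM DMSO stocks diluted 10-fold in 96% EtOH, with final DMSO ≤0.05% and EtOH ≤1%. Cleavage alteration was scored microscopically at 2.5−5.5 h post-fertilization. The threshold concentration is the lowest dose giving 100% alteration.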

Paracentrotus lividus [2] = experiment: In vivo antiproliferative activity in sea urchin embryos assessed as cleavage alteration at 2 uM measured after 2.5 to 5.5 hrs post fertilization; summary of the method: as §1
Paracentrotus lividus [3] = experiment: In vivo antiproliferative activity in sea urchin embryos assessed as cleavage alteration at 4 uM measured after 2.5 to 5.5 hrs post fertilization; summary of the method: as §1
Paracentrotus lividus [4] = experiment: In vivo antiproliferative activity in sea urchin embryos assessed as cleavage alteration at 1 uM measured after 2.5 to 5.5 hrs post fertilization; summary of the method: as §1

Row | SMILES | Activity (Paracentrotus lividus [1]) | also measured
1 | COc1ccc(-c2cccc3cc(OC)c4c(c23)OCO4)cc1 | inactive | 
2 | COc1ccc(C(O)CC(O)Cc2cc(OC)c3c(c2OC)OCO3)cc1 (stereo not given) |  | Activity (Paracentrotus lividus [2]): Active
3 | COc1ccc(C(N)CC(O)Cc2cc(OC)c3c(c2OC)OCO3)cc1 (stereo not given) | inactive | 
4 | COc1ccc(-c2cccc3cc4c(c(OC)c23)OCO4)cc1 |  | Activity (Paracentrotus lividus [3]): Active
5 | COc1ccc(C2CC(O)Cc3c(OC)c4c(c(OC)c32)OCO4)cc1 (stereo not given) | inactive | 
6 | COc1ccc(-c2cccc3c(OC)c4c(c(OC)c23)OCO4)cc1 | inactive | 
7 | COc1ccc(-c2cccc3cc4c(cc23)OCO4)cc1 | inactive | 
8 | COc1ccc(-c2cccc3c(OC)c(OC)c(OC)c(OC)c23)cc1 | inactive | 
9 | COc1cc(-c2cccc3cc4c(cc23)OCO4)cc(OC)c1OC |  | Activity (Paracentrotus lividus [3]): Active; Activity (Paracentrotus lividus [2]): Active
10 | COc1ccc(-c2cccc3c(OC)c(OC)c4c(c23)OCO4)cc1 |  | Activity (Paracentrotus lividus [4]): Active; Activity (Paracentrotus lividus [3]): Active; Activity (Paracentrotus lividus [2]): Active
11 | COc1ccc(C(=O)CC(O)Cc2cc(OC)c3c(c2)OCO3)cc1 (stereo not given) | inactive | 
12 | COc1ccc(C(=O)CC(O)Cc2ccc3c(c2)OCO3)cc1 (stereo not given) | inactive | 
